Measured values of several laboratories.
Each line is one published result; the experiments were not run side by side.
Sample: Caco-2

Cn1c(S)nc2c1c(=O)n(Cc1ccccc1)c(=O)n2C  Papp B→A (10 µM, 2 h): 30.5 ×10⁻⁶ cm/s
N#C[C@H](C[C@@H]1CCCNC1=O)NC(=O)[C@H](CC1CC1)NC(=O)c1cc2cccc(Cl)c2[nH]1  Papp: 0.36 ×10⁻⁶ cm/s
CNCc1cc(-c2ccccc2F)n(S(=O)(=O)c2cccnc2)c1  Papp: 17.8 ×10⁻⁶ cm/s
O=c1c(O)c(-c2ccc(O)cc2)oc2cc(O)cc(O)c12  Papp (1 mg/mL, pH 7.4): 1.17 ×10⁻⁶ cm/s
Nc1nc2c(ncn2COCCO)c(=O)[nH]1  Papp B→A (10 µM, 2 h, pH 7.4): 0.756 ×10⁻⁶ cm/s
Cn1c(=O)c2c(nc(S)n2C)n(C)c1=O  Papp B→A (10 µM, 2 h): 3 ×10⁻⁶ cm/s
COc1cc(Cl)c(C(=O)N[C@@H](CN[C@H]2CC[C@@H](N)CC2)Cc2ccc(C#N)cc2)cc1-c1ccc(CN[C@H](C)c2ccc(C)cc2)o1  Papp B→A (2 µM, 2 h, pH 7.2): 1.1 ×10⁻⁶ cm/s
CC(C)NCC(O)COc1cccc2ccccc12 (centres unmarked)  Papp: 20 ×10⁻⁶ cm/s
CO[C@@H](C[C@H]1C(C)=CC[C@@H]2[C@]3(C)C[C@H](O[C@@H]4O[C@@H](C)[C@H](OC(=O)c5cccc(O)c5)[C@@H](O[C@@H]5O[C@H](CO)[C@@H](O)[C@H](O)[C@H]5NC(C)=O)[C@H]4O)[C@@H](O)C(C)(C)[C@H]3CC[C@]21C)[C@H](N)C(=O)O.O=C(O)C(F)(F)F  Papp B→A (5 µM, 1 h): 0.05 ×10⁻⁶ cm/s
CCOC(=O)[C@@]12C[C@@H]1[C@@H](n1ccc3c(NC)nc(C#Cc4ccc(Cl)s4)nc31)[C@H](O)[C@@H]2O  Papp B→A (10 µM, 2 h, pH 7.4): 22.2 ×10⁻⁶ cm/s
C[C@@H]1O[C@@H](OC[C@H]2O[C@@H](Oc3c(-c4ccc(O)c(O)c4)oc4cc(O)cc(O)c4c3=O)[C@H](O)[C@@H](O)[C@@H]2O)[C@H](O)[C@H](O)[C@H]1O  Papp (1 mg/mL, pH 7.4): 24.5 ×10⁻⁶ cm/s
COc1cccc2c(-c3ccccc3)cc(-c3ccc(-c4ccc(C(=O)O)cc4)[nH]3)nc12  Papp B→A: 7.44 ×10⁻⁶ cm/s
CCN1C(=O)N(c2c(F)c(OC)cc(OC)c2F)Cc2cnc3[nH]c(CN4CCOCC4)cc3c21  Papp (50 µM): 11 ×10⁻⁶ cm/s
Cc1ncsc1-c1ccc(CNC(=O)[C@@H]2C[C@@H](O)CN2C(=O)[C@@H](NC(=O)C2(F)CC2)C(C)(C)C)c(OCCOc2ccc(CN3CCN(c4cc(-c5ccccc5O)nnc4N)CC3)cc2)c1  Papp B→A (2 h, pH 7.2): 3.8 ×10⁻⁶ cm/s
CCC(=O)N[C@H]1Cc2cccc(C(=O)O)c2OB1O  Papp B→A (5 µM, 2 h, pH 7.4): 0.15 ×10⁻⁶ cm/s
C[C@H]1O[C@@H](O[C@H]2[C@@H](O)C[C@H](O[C@H]3[C@@H](O)C[C@H](O[C@H]4CC[C@@]5(C)[C@H](CC[C@@H]6[C@@H]5C[C@@H](O)[C@]5(C)[C@@H](C7=CC(=O)OC7)CC[C@]65O)C4)O[C@@H]3C)O[C@@H]2C)C[C@H](O)[C@@H]1O  Papp B→A: 14 ×10⁻⁶ cm/s
CNC(=C[N+](=O)[O-])NCCSCc1ccc(CN(C)C)o1  Papp B→A: 2 ×10⁻⁶ cm/s
